# Data taken from ChEMBL document CHEMBL1255453, “Affinity of ceftaroline and other beta-lactams for penicillin-binding proteins from Staphylococcus aureus and Streptococcus pneumoniae” (Antimicrob Agents Chemother, 2010).
# Columns and labels:
# [1] = molecular target: T1, Penicillin-binding protein 1A (Streptococcus pneumoniae serotype 4 (strain ATCC BAA-334 / TIGR4), UniProt Q04707); assay: Binding affinity to penicillin-resistant Streptococcus pneumoniae 2527 PBP1A by competitive binding assay
# T1 sequence (Q04707 whole entry): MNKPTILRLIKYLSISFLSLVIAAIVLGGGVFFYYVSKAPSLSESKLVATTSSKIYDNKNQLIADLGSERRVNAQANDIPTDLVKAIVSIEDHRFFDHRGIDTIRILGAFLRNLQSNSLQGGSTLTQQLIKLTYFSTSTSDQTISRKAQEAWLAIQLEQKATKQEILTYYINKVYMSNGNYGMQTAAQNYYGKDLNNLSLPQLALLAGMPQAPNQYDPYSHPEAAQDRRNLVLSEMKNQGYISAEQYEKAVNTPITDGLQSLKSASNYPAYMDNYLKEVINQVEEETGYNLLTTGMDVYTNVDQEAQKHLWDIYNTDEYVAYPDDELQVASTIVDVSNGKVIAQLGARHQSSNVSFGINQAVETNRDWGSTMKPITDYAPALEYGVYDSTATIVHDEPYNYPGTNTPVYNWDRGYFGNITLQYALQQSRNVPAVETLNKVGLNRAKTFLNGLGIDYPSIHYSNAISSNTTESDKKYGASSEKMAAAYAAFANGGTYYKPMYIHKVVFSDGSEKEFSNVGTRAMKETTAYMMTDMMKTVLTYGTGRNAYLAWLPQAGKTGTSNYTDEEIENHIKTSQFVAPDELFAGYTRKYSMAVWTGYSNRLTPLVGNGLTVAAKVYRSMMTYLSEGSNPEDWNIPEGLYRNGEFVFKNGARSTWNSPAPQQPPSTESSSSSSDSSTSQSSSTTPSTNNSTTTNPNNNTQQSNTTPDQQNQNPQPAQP
# Procedure, shortened: (§1)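 Whole pneumococcal cells were grown to OD600 0.3 in Todd-Hewitt broth plus 0.5% yeast extract, then resuspended in 50 mM NaPO4, pH 7.0. Cells at 10^8 to 5 × 10^8 CFU/ml were exposed to β-lactam for 10 min at 37°C, alongside a reference without drug. They were then labeled with 10 μg/ml Bocillin FL for 15 min at 37°C. Proteins were resolved by SDS-PAGE and fluorescence read at 520 nm. IC50 was taken as 50% inhibition of Bocillin FL binding, from 2 experiments.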
# [2] = molecular target: T2, Penicillin-binding protein 2x (Streptococcus pneumoniae serotype 4 (strain ATCC BAA-334 / TIGR4), UniProt P14677); assay: Binding affinity to penicillin-resistant Streptococcus pneumoniae 24 PBP2X by competitive binding assay; procedure, shortened: as §1
# [3] = Binding affinity to against penicillin-susceptible Streptococcus pneumoniae 1076 PBP2A by competitive binding assay
# Procedure, shortened: (§2)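 Whole pneumococcal cells grown to OD600 0.3 in Todd-Hewitt broth with 0.5% yeast extract, resuspended in 50 mM NaPO4 pH 7.0. Cells (10^8–5 × 10^8 CFU/ml) incubated with β-lactam 10 min at 37°C, then Bocillin FL 10 μg/ml, 15 min at 37°C. SDS-PAGE, 520 nm fluorescence; IC50 = 50% inhibition of Bocillin FL binding; 2 experiments.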
# [4] = Binding affinity to penicillin-resistant Streptococcus pneumoniae 2527 PBP2A by competitive binding assay; procedure, shortened: as §1
# [5] = molecular target: T2, Penicillin-binding protein 2x; assay: Binding affinity to penicillin-resistant Streptococcus pneumoniae 2527 PBP2X by competitive binding assay; procedure, shortened: as §1
# [6] = molecular target: T3, Penicillin-binding protein 2B (Streptococcus pneumoniae serotype 4 (strain ATCC BAA-334 / TIGR4), UniProt P0A3M5); assay: Binding affinity to penicillin-resistant Streptococcus pneumoniae 2527 PBP2B by competitive binding assay; procedure, shortened: as §1
# T3 sequence (P0A3M5 whole entry): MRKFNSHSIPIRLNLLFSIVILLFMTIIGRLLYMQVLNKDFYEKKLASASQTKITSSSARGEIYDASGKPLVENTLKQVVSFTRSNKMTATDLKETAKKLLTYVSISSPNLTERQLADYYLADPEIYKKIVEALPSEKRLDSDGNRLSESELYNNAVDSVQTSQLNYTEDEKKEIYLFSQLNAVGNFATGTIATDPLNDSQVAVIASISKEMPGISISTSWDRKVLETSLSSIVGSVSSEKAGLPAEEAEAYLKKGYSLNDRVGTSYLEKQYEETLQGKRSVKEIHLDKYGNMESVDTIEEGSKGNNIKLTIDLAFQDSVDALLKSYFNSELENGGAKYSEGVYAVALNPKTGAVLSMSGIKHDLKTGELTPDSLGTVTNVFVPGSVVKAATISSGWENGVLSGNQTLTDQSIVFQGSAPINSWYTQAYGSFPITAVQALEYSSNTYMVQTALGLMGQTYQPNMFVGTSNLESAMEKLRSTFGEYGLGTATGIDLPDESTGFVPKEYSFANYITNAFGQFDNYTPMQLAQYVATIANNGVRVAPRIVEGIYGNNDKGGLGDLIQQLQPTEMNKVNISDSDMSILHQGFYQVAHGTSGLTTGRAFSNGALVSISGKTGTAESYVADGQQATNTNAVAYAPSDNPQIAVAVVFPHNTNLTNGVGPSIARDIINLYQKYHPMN
# [7] = Binding affinity to penicillin-resistant Streptococcus pneumoniae 2527 PBP1B by competitive binding assay; procedure, shortened: as §1
# [8] = Binding affinity to penicillin-resistant Streptococcus pneumoniae 2527 PBP3 by competitive binding assay; procedure, shortened: as §1
# [9] = Binding affinity to against penicillin-susceptible Streptococcus pneumoniae 1076 PBP1B by competitive binding assay; procedure, shortened: as §2
# [10] = molecular target: T3, Penicillin-binding protein 2B; assay: Binding affinity to penicillin-resistant Streptococcus pneumoniae 3413 PBP2B by competitive binding assay; procedure, shortened: as §1
# [11] = Binding affinity to against penicillin-susceptible Streptococcus pneumoniae 1076 PBP3 by competitive binding assay; procedure, shortened: as §2
# [12] = molecular target: T1, Penicillin-binding protein 1A; assay: Binding affinity to penicillin-resistant Streptococcus pneumoniae 24 PBP1A by competitive binding assay; procedure, shortened: as §2
# [13] = molecular target: T1, Penicillin-binding protein 1A; assay: Binding affinity to against penicillin-susceptible Streptococcus pneumoniae 1076 PBP1A by competitive binding assay; procedure, shortened: as §2
# [14] = Binding affinity to penicillin-resistant Streptococcus pneumoniae 24 PBP3 by competitive binding assay; procedure, shortened: as §1
# [15] = Binding affinity to penicillin-resistant Streptococcus pneumoniae 3413 PBP3 by competitive binding assay; procedure, shortened: as §1
# [16] = molecular target: T2, Penicillin-binding protein 2x; assay: Binding affinity to penicillin-resistant Streptococcus pneumoniae 3413 PBP2X by competitive binding assay; procedure, shortened: as §1
# [17] = molecular target: T3, Penicillin-binding protein 2B; assay: Binding affinity to penicillin-resistant Streptococcus pneumoniae 24 PBP2B by competitive binding assay; procedure, shortened: as §1
# [18] = Binding affinity to penicillin-resistant Streptococcus pneumoniae 3413 PBP1B by competitive binding assay; procedure, shortened: as §1
# [19] = Binding affinity to penicillin-resistant Streptococcus pneumoniae 24 PBP1B by competitive binding assay; procedure, shortened: as §2
# [20] = molecular target: T3, Penicillin-binding protein 2B; assay: Binding affinity to against penicillin-susceptible Streptococcus pneumoniae 1076 PBP2B by competitive binding assay; procedure, shortened: as §2
# [21] = molecular target: T1, Penicillin-binding protein 1A; assay: Binding affinity to penicillin-resistant Streptococcus pneumoniae 3413 PBP1A by competitive binding assay; procedure, shortened: as §1
# T2 sequence (P14677 whole entry, looked up): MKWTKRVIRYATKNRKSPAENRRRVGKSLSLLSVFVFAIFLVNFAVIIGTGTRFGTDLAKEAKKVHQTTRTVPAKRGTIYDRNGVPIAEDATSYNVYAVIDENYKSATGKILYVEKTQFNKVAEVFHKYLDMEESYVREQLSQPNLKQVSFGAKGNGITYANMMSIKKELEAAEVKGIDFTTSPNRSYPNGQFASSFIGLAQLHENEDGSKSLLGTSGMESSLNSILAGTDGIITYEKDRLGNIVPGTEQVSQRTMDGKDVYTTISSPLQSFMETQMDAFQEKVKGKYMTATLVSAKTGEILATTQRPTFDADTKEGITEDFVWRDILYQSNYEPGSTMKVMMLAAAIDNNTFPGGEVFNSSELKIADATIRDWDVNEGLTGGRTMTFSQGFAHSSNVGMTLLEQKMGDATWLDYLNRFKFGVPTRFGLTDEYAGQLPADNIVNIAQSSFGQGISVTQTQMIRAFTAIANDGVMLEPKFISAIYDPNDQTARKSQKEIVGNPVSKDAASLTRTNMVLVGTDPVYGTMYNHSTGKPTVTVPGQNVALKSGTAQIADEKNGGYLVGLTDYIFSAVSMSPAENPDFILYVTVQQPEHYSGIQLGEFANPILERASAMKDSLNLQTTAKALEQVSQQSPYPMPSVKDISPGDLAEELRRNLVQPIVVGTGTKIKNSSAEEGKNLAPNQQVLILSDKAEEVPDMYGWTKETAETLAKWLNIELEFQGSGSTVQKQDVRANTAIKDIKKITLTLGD
SMILES,IC50 [1],IC50 [2],IC50 [3],IC50 [4],IC50 [5],IC50 [6],IC50 [7],IC50 [8],IC50 [9],IC50 [10],IC50 [11],IC50 [12],IC50 [13],IC50 [14],IC50 [15],IC50 [16],IC50 [17],IC50 [18],IC50 [19],IC50 [20],also measured
CO/N=C(\C(=O)N[C@@H]1C(=O)N2C(C(=O)O)=C(COC(C)=O)CS[C@H]12)c1csc(N)n1 [CEFOTAXIME],549 nM,2200 nM,0.25 µg/mL,0.25 µg/mL,220 nM,8780 nM,0.25 µg/mL,0.1 µg/mL,0.25 µg/mL,35100 nM,0.1 µg/mL,274 nM,220 nM,0.1 µg/mL,0.1 µg/mL,8780 nM,35100 nM,4 µg/mL,8 µg/mL,> 70300 nM,IC50 [21]: 549 nM
CO/N=C(\C(=O)N[C@@H]1C(=O)N2C(C(=O)O)=C(CSc3nc(=O)c(O)nn3C)CS[C@H]12)c1csc(N)n1 [CEFTRIAXONE],451 nM,1800 nM,0.25 µg/mL,0.25 µg/mL,180 nM,7210 nM,0.125 µg/mL,0.25 µg/mL,0.1 µg/mL,28900 nM,0.1 µg/mL,451 nM,180 nM,0.25 µg/mL,0.25 µg/mL,7210 nM,28900 nM,4 µg/mL,1 µg/mL,> 57700 nM,IC50 [21]: 451 nM
